Measurements as given in ChEMBL document CHEMBL4043142, “Discovery of new leads against Mycobacterium tuberculosis using scaffold hopping and shape based similarity” (Bioorg Med Chem, 2017).
Values after ≈ are worked out from the molar mass of the structure shown.

Legend:
[1] = system: Mycobacterium tuberculosis; assay: Antitubercular activity against Mycobacterium tuberculosis H37Rv ATCC 25618 after 6 days by resazurin dye based assay; assay type: functional; conditions: H37Rv ATCC 25618, 144 h
[2] = system: Vero; assay: Cytotoxicity against African green monkey Vero cells after 72 hrs by MTT assay; assay type: cell-based; conditions: Chlorocebus sabaeus
[3] = system: HepG2; assay: Cytotoxicity against human HepG2 cells after 48 hrs by CellTiter-Glo assay; assay type: cell-based; conditions: HepG2, 48 h
[4] = Half life in mouse microsomes; assay type: ADME, Microsome
[5] = Protection index, ratio of IC50 for HepG2 cells to MIC for Mycobacterium tuberculosis H37Rv
[6] = Protection index, ratio of IC50 for African green monkey Vero cells to MIC for Mycobacterium tuberculosis H37Rv
[7] = system: Mycobacterium tuberculosis; assay: Antitubercular activity against Mycobacterium tuberculosis H37Rv after 5 days by microplate alamar blue assay; assay type: functional; conditions: 120 h
[8] = system: Staphylococcus aureus; assay: Antimicrobial activity against gram-positive Staphylococcus aureus ATCC 43300 at 32 ug/ml after 18 hrs; assay type: functional; conditions: ATCC 43300, 18 h
Summary of the method: (§1)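 Whole-cell growth inhibition screen at a single final concentration of 32 µg/mL, in duplicate on different plates, with 0.3% DMSO final. Bacteria grown overnight in cation-adjusted Mueller Hinton broth at 37°C, diluted 40-fold, and grown 1.5-3 h to mid-log. Wells seeded at 5×10^5 CFU/mL and incubated 18 h at 37°C without shaking. OD600 read; percent inhibition calculated against media-only and untreated-bacteria controls on the same plate. Colistin (Gram-negative) and vancomycin (Gram-positive) were the standards.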

[9] = system: Acinetobacter baumannii; assay: Antimicrobial activity against gram-negative Acinetobacter baumannii ATCC 19606 at 32 ug/ml after 18 hrs; assay type: functional; conditions: ATCC 19606 = CIP 70.34 = JCM 6841, 18 h; summary of the method: as §1
[10] = system: Candida albicans; assay: Antifungal activity against Candida albicans ATCC 90028 at 32 ug/ml after 24 hrs; assay type: functional; conditions: ATCC 90028, 24 h
[11] = system: HepG2; assay: Cytotoxicity against human HepG2 cells after 24 hrs by MTT assay; assay type: cell-based; conditions: HepG2, 24 h
Summary of the method: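 HepG2 cells seeded at 25,000-50,000 per well and allowed to adhere about 24 h at 37°C in 5% CO2. Serial dilutions (300, 100, 50, 10, 1, 0.1 µM) added in triplicate and incubated 24 h. MTT added to 10% of the total volume for 2-4 h in the dark. Formazan dissolved in 100% DMSO, absorbance read at 570 nm, and IC50 calculated.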

[12] = Cytotoxicity against African green monkey Vero cells after 72 hrs by sulforhodamine B assay; assay type: cell-based; conditions: chlorocebus sabaeus
[13] = Drug metabolism in rat liver microsomes after 60 mins; assay type: ADME, microsome; conditions: read-out: Drug metabolism
Summary of the method: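 Rat liver microsomes incubated with compound for 60 min. Stability followed as the peak area ratio of compound to internal standard. p-Nitrophenol conversion to p-nitrocatechol served as the positive control.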

[14] = system: Mycobacterium tuberculosis; assay: Antitubercular activity against Mycobacterium tuberculosis H37Rv at 50 ug/ml after 5 days by microplate alamar blue assay relative to control; assay type: functional; conditions: 120 h
Summary of the method: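 M. tuberculosis H37Rv tested by microplate alamar blue assay, reading the resazurin-to-resorufin colour change, at an initial 50 µg/ml. Rifampicin and isoniazid were the standards.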

[15] = system: Pseudomonas aeruginosa; assay: Antimicrobial activity against gram-negative Pseudomonas aeruginosa ATCC 27853 at 32 ug/ml after 18 hrs; assay type: functional; conditions: ATCC 27853, 18 h; summary of the method: as §1
[16] = system: Klebsiella pneumoniae; assay: Antimicrobial activity against gram-negative Klebsiella pneumoniae ATCC 700603 at 32 ug/ml after 18 hrs; assay type: functional; conditions: ATCC 700603, 18 h; summary of the method: as §1
[17] = system: Cryptococcus neoformans; assay: Antifungal activity against Cryptococcus neoformans var. grubii ATCC 208821 at 32 ug/ml after 24 hrs; assay type: functional; conditions: ATCC 208821, 24 h
Summary of the method: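 Single-concentration antifungal screen at a final 32 µg/mL, n=2 on different plates. Fungi grown 3 days on YPD agar at 30°C; suspension of 1-5×10^6 cells/mL made from five colonies, then diluted in YNB broth. Incubated 35°C for 24 h without shaking. C. albicans read at OD530. C. neoformans read as OD600-570 after resazurin (0.001% final) and a further 2 h at 35°C. Inhibition calculated against on-plate controls; fluconazole was the standard.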

[18] = system: Liver; assay: Drug level in rat liver microsomes treated with p-nitrophenol after 60 mins; assay type: ADME, microsome; conditions: 1 h
Summary of the method: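 p-Nitrophenol incubated 60 min with rat liver microsomes as the positive control; its conversion to p-nitrocatechol was measured.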

| Compound | MIC95 [7] [µg/mL] | inhibition at 32 µg/mL [8] [%] | inhibition at 32 µg/mL [10] [%] | inhibition at 50 µg/mL [14] [%] | inhibition at 32 µg/mL [15] [%] | further results |
| --- | --- | --- | --- | --- | --- | --- |
| Cc1ccc(-c2cc(CN3CCSCC3)c(C)n2-c2ccc(F)cc2)cc1 |  |  |  |  |  | MIC [1]: 0.16 µM (≈ 0.0609 µg/mL); IC50 [2]: 179 µM; IC50 [3]: 24 µM; half-life [4]: 8.2 min; Ratio [5]: 127.5 - 1937.5; Ratio [6]: 127.5 - 1937.5 |
| COc1ccc(-c2nc3ccccc3n2-c2ccc(Br)cc2)cc1 | > 50 | 12.3 to 15 | 9.75 to 11.7 | 92 |  | inhibition at 32 µg/mL [9]: 1.56 to 58.1%; IC50 [11]: 113 µM; GI50 at 72 h [12]: 5 µM; metabolised at 1 h [13]: 2% |
| COc1ccc(-c2nc3ccccc3n2-c2cccc(OC)c2)cc1 | > 50 | 7.42 to 20.4 | 5.26 to 8.76 | 14 | 9.8 to 11.2 | inhibition at 32 µg/mL [9]: 19.7 to 59.9% |
| c1ccc(-c2nc3ccccn3c2CN2CCOCC2)cc1 | > 50 | 26.1 to 28.6 | 0.3 to 6.38 | 95 | 9.04 to 16.5 | inhibition at 32 µg/mL [16]: 2.52 to 13.8%; inhibition at 32 µg/mL [17]: 2.71 to 3.04% |
| Fc1ccc(-c2nc3ccccn3c2CN2CCOCC2)cc1 | 22.2 (≈ 71.3 µM) | 22.3 to 30.3 | 0.63 to 5.39 | 95 | 11 to 14.3 |  |
| CSc1ccc(-c2cc(CN3CCSCC3)c(C)n2-c2ccc(F)cc2)cc1 |  |  |  |  |  | MIC [1]: 0.16 µM (≈ 0.066 µg/mL); IC50 [2]: 15.2 µM; IC50 [3]: 5.9 µM; half-life [4]: 10 min; Ratio [5]: 127.5 - 1937.5; Ratio [6]: 127.5 - 1937.5 |
| COc1ccc(-c2nc(-c3ccccc3)cn2-c2ccccc2)cc1 | 20.3 (≈ 62.2 µM) | 3.07 to 13.3 | 17.5 to 26.4 | 95 | 2.98 to 16.6 | inhibition at 32 µg/mL [9]: 23.1 to 34.8% |
| COc1ccc(-c2nc3ccccc3n2-c2cccc(Cl)c2)cc1 | > 50 | 14.1 to 16 | 4.66 to 7.76 | 0 | 7.07 to 24.5 |  |
| Cc1ccn2c(CN3CCCCC3)c(-c3ccccc3)nc2c1 | 33.7 (≈ 110 µM) |  |  | 95 |  |  |
| CO[C@H]1/C=C/O[C@@]2(C)Oc3c(C)c(O)c4c(O)c(c(/C=N/N5CCN(C)CC5)c(O)c4c3C2=O)NC(=O)/C(C)=C\C=C\[C@H](C)[C@H](O)[C@@H](C)[C@@H](O)[C@@H](C)[C@H](OC(C)=O)[C@@H]1C [RIFAMPIN] | 0.03 to 0.5 (≈ 0.0365 to 0.608 µM) |  |  | 95 |  |  |
| COc1ccc(-c2nc3ccccc3n2-c2ccc(Cl)cc2)cc1 | 2.3 (≈ 6.87 µM) |  | 12.2 to 12.9 | 95 | 1.34 to 9.75 | IC50 [11]: 203 µM; GI50 at 72 h [12]: 29 µM; metabolised at 1 h [13]: 0% |
| COc1cccc(-c2nc3ccccc3n2-c2ccc(Cl)cc2)c1 | > 50 |  | 4.73 to 28.1 | 67 | 2.25 to 13 | inhibition at 32 µg/mL [9]: 49.4 to 50.8%; inhibition at 32 µg/mL [17]: 6.16 to 19.6% |
| Oc1ccc(-c2nc(-c3ccccc3)cn2-c2ccccc2)cc1 | 17.8 (≈ 57 µM) |  |  | 95 |  |  |
| COc1ccc(-c2nc3ccccc3n2-c2ccc(Cl)cc2)cc1OC | 20.3 (≈ 55.6 µM) | 1.03 to 9.81 | 7.63 to 8.23 | 95 |  | inhibition at 32 µg/mL [9]: 39.9 to 42.6%; inhibition at 32 µg/mL [17]: 0.95 to 4.02%; IC50 [11]: 49.9 µM; GI50 at 72 h [12]: 8.2 µM; metabolised at 1 h [13]: 5% |
| Cc1ccc2nc(-c3ccc(F)cc3)c(CN3CCOCC3)n2c1 | 17 (≈ 52.2 µM) | 25.1 to 26.2 | 3.4 to 6.17 | 95 |  |  |
| Cc1c(CN2CCOCC2)cc(-c2ccc(C(C)C)cc2)n1-c1ccc(F)cc1 |  |  |  |  |  | MIC [1]: 0.12 µM (≈ 0.0471 µg/mL); IC50 [2]: 50.1 µM; IC50 [3]: 15.3 µM; half-life [4]: > 30 min |
| COc1ccc(-c2nc3ccccc3n2-c2ccc(Cl)cc2)c(OC)c1 | 48.3 (≈ 132 µM) | 10.9 to 14.2 | 2.68 to 3.53 | 95 |  | inhibition at 32 µg/mL [16]: 3.25 to 9.39% |
| Cc1ccn2c(CN3CCOCC3)c(-c3ccccc3)nc2c1 | 40 (≈ 130 µM) | 15.8 to 23.5 | 0.89 to 1.68 | 95 | 10.6 to 15.2 |  |
| COc1ccc(-c2cc(CN3CCSCC3)c(C)n2-c2ccc(F)cc2)cc1 |  |  |  |  |  | MIC [1]: 0.2 µM (≈ 0.0793 µg/mL); IC50 [2]: > 302 µM; IC50 [3]: > 2420 µM; half-life [4]: < 5 min; Ratio [5]: 127.5 - 1937.5; Ratio [6]: 127.5 - 1937.5 |
| Cc1ccn2c(CN3CCOCC3)c(-c3ccc(F)cc3)nc2c1 | 23.9 (≈ 73.5 µM) | 20.1 to 21.8 | 2.74 to 7.44 | 95 | 9.71 to 27 |  |
| COc1ccc(-c2nc3ccccc3n2-c2ccc(C(C)C)cc2)cc1 | > 50 | 6.25 to 12.4 | 13.1 to 14.2 | 68 | 6.29 to 15.7 | inhibition at 32 µg/mL [9]: 23.8 to 36.1%; inhibition at 32 µg/mL [17]: 7.06 to 11% |
| NNC(=O)c1ccncc1 [ISONIAZID] | 0.06 to 0.11 (≈ 0.438 to 0.802 µM) |  |  | 95 |  |  |
| COc1ccc(-c2nc3ccccc3n2-c2ccccc2)cc1O | 8 (≈ 25.3 µM) | 7.7 to 15.5 | 6.64 to 11.3 | 95 | 1.32 to 7.73 |  |
| COc1ccc(-c2nc3ccccc3n2-c2cc(C)ccc2C)cc1 | > 50 | 9.57 to 10 | 1.69 to 4.32 | 80 | 5.72 to 19.7 | inhibition at 32 µg/mL [9]: 3.5 to 38.8% |
| c1ccc(-c2nc3ccccn3c2CN2CCCCC2)cc1 | > 50 | 14.8 to 19.4 | 2.41 to 3.93 | 95 | 11.4 to 17.7 | inhibition at 32 µg/mL [9]: 1.56 to 10.4% |
| COc1ccc(-c2nc3ccccc3n2-c2ccc(F)cc2)cc1 | > 50 | 11.6 to 12.7 | 1.62 to 1.69 | 6 | 5.18 to 12.8 |  |
| O=[N+]([O-])c1ccc(O)c(O)c1 [4-Nitrocatechol] |  |  |  |  |  | Drug metabolism [18]: Metabolite_Detected |
